# Test results as given in ChEMBL document CHEMBL3351368, “Biphenyl-4-carboxylic acid [2-(1H-indol-3-yl)-ethyl]-methylamide (CA224), a nonplanar analogue of fascaplysin, inhibits Cdk4 and tubulin polymerization: evaluation of in vitro and in vivo anticancer activity” (J Med Chem, 2014).
# Activity calls are given as the source filed them.
# How the values were obtained:
# [1] = target: Cyclin-dependent kinase 1/cyclin B1 (Homo sapiens, UniProt P06493); test: Binding affinity to human CDK1/cyclinB1; type: protein-complex assay
# NCI-H358 [2] = test: Cell cycle arrest in human NCI-H358 cells assessed as accumulation of cells at G2/M phase at IC50 concentration after 18 hrs by flow cytometry in presence of […] uM hydroxyurea for 18 hrs (reference value: 33%); type: functional
# A549 [3] = test: Anticancer activity against p53+, pRb+ human A549 cells assessed as reduction in colony formation efficiency at 1.4 uM after 24 hrs by visual count/crystal violet staining method; type: functional; settings: A549, 24 h
# In short: (§1)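 Long-term survival assay. A549 and Calu-1 cells treated with a range of concentrations, colonies counted, efficiency expressed as percent of colonies versus untreated cultures. Means and standard deviations of three independent experiments.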
# A549 [4] = test: Induction of apoptosis in p53+, pRb+ human A549 cells assessed as fragmented nuclei/distrupted cell membrane at 1 to 10 uM by DAPI staining-based flow cytometry; type: functional; settings: TDE = time-dependent effect
# [5] = Terminal half life in BALB/c mouse at 1 mg/kg, iv; type: ADME, organism-based; design: dose 1 mg/kg, route intravenous; settings: in vivo, read-out: beta t1/2 (converted)
# In short: (§2)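 BALB/c mice given a single dose of 1.0 mg/kg IV or 10 mg/kg orally; plasma concentration followed over time and pharmacokinetic parameters derived from the time-concentration profile.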
# LS174T = test: Increase in p27 level in p53+, pRb+ human LS 174T cells at IC50 concentration after 24 hrs by Western blot analysis
# [6] = Oral bioavailability in BALB/c mouse at 10 mg/kg; type: ADME, organism-based; settings: in vivo; in short: as §2
# Mus musculus = test: Toxicity in human NCI-H460 cells xenografted in SCID mouse at 100 mg/kg, ip relative to untreated control; type: organism-based; design: dose 100 mg/kg, route intraperitoneal; settings: in vivo
# In short: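 SCID female mice, 15-24 g, 6-8 weeks old, received 5.3 × 10^6 NCI-H460 cells subcutaneously on the dorsal side. Randomized at 4-6 mm tumors (about 6 days) into groups of 6 or 7, then dosed intraperitoneally for 9 consecutive days. Body weight recorded daily as percent of the start-of-treatment weight; >10% drop counted significant, >20% highly significant.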
# [7] = Solubility in phosphate buffered saline; type: physicochemical
# [8] = target: Mitogen-activated protein kinase 1 (Homo sapiens) (UniProt P28482); test: Inhibition of human MAPK1 assessed as enzyme activity at 10 uM
# MiaPaCa = test: Effect on p27 level in p53His273 mutant, pRb+ human MiaPaCa cells at IC50 concentration after 48 hrs by Western blot analysis; type: functional
# [9] = Cell cycle arrest in mouse BNL-SVA.8 cells assessed as accumulation of cells at S phase at IC50 concentration after 48 hrs by flow cytometry (reference value: 23%); type: functional
# In short: (§3)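 Normal (BNL CL2) and SV40 large T-antigen transformed (BNL SV A.8) mouse embryonic hepatic cells were treated at IC50 or IC70 concentration for 48 h. Analysis was by FACS, with apoptosis taken as % cells in the sub-G1 peak. Untreated cells served as control.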
# NCI-H460 = test: Antitumor activity against human NCI-H460 cells xenografted in SCID mouse assessed as inhibition of tumor growth at 100 mg/kg, ip relative to untreated control; type: functional, organism-based; design: dose 100 mg/kg
# In short: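 Female SCID mice (15-24 g, 6-8 weeks) were given 5.3 × 10^6 NCI-H460 cells s.c. on the dorsal side. At 4-6 mm tumours (about 6 days) they were randomised into groups of 6 or 7 and dosed i.p. for 9 consecutive days. Tumour size was recorded every 2-5 days; weight = L × W² × 0.5. %T/C and %GI = 100 − %T/C; Student t-test versus control.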
# [10] = Growth inhibition of p53+, pRb+ human NCI-H460 cells after 48 hrs by MTT assay; type: functional, cell-based; settings: NCI-H460, 48 h
# In short: (§4)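 MTT cell proliferation assay. IC50 (µM) was defined as the concentration giving 50% inhibition of cell growth.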
# [11] = target: Insulin-like growth factor 1 receptor (Homo sapiens) (UniProt P08069); test: Inhibition of human IGF-1R assessed as enzyme activity at 10 uM
# CYP2C19 = CYP2C19 (Homo sapiens, UniProt P33261); test: Inhibition of human recombinant CYP2C19 at 10 uM; type: ADME
# NCI-H358 [12] = test: Growth inhibition of p53 null, pRb null human NCI-H358 cells after 48 hrs by MTT assay; type: functional, cell-based; settings: NCI-H358, 48 h; in short: as §4
# A549 [13] = test: Reduction cyclin B1 level in p53+, pRb+ human A549 cells at IC50 concentration after 24 hrs by Western blot analysis
# CDK9/cyclin T1 = CDK9/cyclin T1 (Homo sapiens, UniProt P50750); test: Binding affinity to human CDK9/cyclinT1; type: protein-complex assay
# [14] = Growth inhibition of mouse BNL-SVA.8 cells after 48 hrs by MTT assay; type: functional; in short: as §4
# [15] = target: Epidermal growth factor receptor (Homo sapiens) (UniProt P00533); test: Inhibition of human EGFR assessed as enzyme activity at 10 uM
# NCI-H358 [16] = test: Cell cycle arrest in human NCI-H358 cells assessed as accumulation of cells at G2/M phase at IC50 concentration after 12 hrs by flow cytometry in presence of nocodazole for 18 hrs (reference value: 42%); type: functional
# [17] = AUC (0 to infinity) in BALB/c mouse at 1 mg/kg, iv; type: ADME, organism-based; design: time infinity, dose 1 mg/kg, route intravenous; settings: plasma; in short: as §2
# [18] = Cell cycle arrest in SV-40 large T-antigen transformed human WI38 cells assessed as accumulation of cells at subG1 phase by flow cytometry; type: functional, cell-based; settings: WI-38
# [19] = target: Dual specificity mitogen-activated protein kinase kinase 1 (Homo sapiens) (UniProt Q02750); test: Inhibition of human MEK1 assessed as enzyme activity at 10 uM
# A549 [20] = test: Increase in p27 level in p53+, pRb+ human A549 cells at IC50 concentration after 24 hrs by Western blot analysis
# [21] = target: Protein kinase C alpha type (Homo sapiens) (UniProt P17252); test: Inhibition of human PKCalpha assessed as enzyme activity at 10 uM
# A549 [22] = test: Cell cycle arrest in human A549 cells assessed as accumulation of cells at G2/M phase at IC50 concentration after 24 hrs by flow cytometry (reference value: 22%); type: functional
# [23] = Anticancer activity against p53 null, pRb+ human Calu1 cells assessed as reduction in colony formation efficiency at 3 uM after 24 hrs by visual count/crystal violet staining method; type: functional; settings: Calu-1, 24 h; in short: as §1
# NCI-H1299 = test: Cell cycle arrest in human NCI-H1299 cells assessed as accumulation of cells at G2/M phase at IC50 concentration after 24 hrs by flow cytometry (reference value: 18%); type: functional
# [24] = Growth inhibition of p53His273 mut, pRb+ human MiaPaCa cells after 48 hrs by MTT assay; type: functional; settings: MIA PaCa-2, 48 h; in short: as §4
# [25] = Cell cycle arrest in mouse BNL-SVA.8 cells assessed as accumulation of cells at subG1 phase at IC70 concentration after 48 hrs by flow cytometry; type: functional; in short: as §3
# Chain of CYP2C19 (P33261 whole entry): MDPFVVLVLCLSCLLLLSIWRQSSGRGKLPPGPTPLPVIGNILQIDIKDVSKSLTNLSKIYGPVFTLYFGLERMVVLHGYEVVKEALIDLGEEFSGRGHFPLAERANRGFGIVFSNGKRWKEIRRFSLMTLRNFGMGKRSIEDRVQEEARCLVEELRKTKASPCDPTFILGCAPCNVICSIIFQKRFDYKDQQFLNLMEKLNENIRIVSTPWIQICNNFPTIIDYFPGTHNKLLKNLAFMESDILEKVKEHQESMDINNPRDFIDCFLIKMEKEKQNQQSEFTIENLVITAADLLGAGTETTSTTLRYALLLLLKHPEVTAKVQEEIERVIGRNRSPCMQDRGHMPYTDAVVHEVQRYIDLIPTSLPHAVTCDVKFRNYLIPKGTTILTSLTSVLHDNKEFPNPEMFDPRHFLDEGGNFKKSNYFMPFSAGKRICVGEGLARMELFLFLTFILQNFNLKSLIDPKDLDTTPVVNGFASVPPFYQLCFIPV
# Chain of Mitogen-activated protein kinase 1 (Homo sapiens) (P28482 whole entry, looked up): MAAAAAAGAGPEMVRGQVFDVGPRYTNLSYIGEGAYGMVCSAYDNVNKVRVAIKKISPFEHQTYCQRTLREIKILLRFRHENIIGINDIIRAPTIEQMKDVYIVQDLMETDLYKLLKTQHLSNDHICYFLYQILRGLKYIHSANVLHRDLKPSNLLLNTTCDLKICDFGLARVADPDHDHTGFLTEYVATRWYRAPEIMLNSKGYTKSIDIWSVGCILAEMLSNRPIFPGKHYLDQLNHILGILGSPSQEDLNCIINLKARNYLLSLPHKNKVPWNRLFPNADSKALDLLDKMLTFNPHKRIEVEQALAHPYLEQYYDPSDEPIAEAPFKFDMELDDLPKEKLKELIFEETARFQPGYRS
# Chain of Cyclin-dependent kinase 1/cyclin B1 (P06493 whole entry): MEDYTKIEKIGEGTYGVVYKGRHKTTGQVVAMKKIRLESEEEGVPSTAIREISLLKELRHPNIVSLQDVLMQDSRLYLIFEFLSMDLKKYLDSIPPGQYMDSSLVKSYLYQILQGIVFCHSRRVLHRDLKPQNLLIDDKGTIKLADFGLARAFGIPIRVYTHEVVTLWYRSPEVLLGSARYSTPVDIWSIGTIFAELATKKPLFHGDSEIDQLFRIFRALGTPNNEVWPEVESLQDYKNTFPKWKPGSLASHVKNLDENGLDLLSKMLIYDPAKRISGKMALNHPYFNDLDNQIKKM
# Chain of Cyclin-dependent kinase 1/cyclin B1 (P14635 whole entry, further chain): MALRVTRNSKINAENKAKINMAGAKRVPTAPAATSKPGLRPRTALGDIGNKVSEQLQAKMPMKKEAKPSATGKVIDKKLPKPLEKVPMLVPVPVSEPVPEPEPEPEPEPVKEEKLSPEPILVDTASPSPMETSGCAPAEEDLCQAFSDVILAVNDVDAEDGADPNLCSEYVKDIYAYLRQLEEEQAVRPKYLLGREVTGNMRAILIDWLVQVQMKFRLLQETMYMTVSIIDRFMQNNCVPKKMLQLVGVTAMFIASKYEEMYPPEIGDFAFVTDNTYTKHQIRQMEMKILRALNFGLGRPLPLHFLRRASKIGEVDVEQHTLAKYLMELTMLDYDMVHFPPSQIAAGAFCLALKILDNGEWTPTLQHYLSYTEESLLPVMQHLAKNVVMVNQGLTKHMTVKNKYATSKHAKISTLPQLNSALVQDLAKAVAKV
# Chain of Insulin-like growth factor 1 receptor (Homo sapiens) (P08069 31-736 limits assumed): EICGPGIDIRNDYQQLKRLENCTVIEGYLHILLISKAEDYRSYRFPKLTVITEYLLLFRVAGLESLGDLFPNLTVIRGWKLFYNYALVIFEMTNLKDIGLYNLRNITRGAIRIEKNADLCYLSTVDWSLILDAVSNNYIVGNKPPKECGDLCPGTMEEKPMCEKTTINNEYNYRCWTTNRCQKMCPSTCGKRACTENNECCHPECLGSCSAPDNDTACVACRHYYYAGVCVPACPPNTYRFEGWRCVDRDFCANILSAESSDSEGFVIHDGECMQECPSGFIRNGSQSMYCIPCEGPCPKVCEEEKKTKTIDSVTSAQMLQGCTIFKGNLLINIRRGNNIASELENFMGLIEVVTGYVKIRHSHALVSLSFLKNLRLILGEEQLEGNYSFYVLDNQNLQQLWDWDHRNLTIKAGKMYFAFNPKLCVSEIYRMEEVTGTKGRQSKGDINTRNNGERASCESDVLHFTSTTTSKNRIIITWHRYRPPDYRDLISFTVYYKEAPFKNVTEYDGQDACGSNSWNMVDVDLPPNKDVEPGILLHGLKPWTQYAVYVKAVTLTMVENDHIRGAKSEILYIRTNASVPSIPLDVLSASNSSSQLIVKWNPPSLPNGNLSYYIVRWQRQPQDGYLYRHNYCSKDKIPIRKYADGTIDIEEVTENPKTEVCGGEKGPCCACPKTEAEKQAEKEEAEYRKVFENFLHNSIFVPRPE
# Chain of Insulin-like growth factor 1 receptor (Homo sapiens) (P08069 741-1367 limits assumed): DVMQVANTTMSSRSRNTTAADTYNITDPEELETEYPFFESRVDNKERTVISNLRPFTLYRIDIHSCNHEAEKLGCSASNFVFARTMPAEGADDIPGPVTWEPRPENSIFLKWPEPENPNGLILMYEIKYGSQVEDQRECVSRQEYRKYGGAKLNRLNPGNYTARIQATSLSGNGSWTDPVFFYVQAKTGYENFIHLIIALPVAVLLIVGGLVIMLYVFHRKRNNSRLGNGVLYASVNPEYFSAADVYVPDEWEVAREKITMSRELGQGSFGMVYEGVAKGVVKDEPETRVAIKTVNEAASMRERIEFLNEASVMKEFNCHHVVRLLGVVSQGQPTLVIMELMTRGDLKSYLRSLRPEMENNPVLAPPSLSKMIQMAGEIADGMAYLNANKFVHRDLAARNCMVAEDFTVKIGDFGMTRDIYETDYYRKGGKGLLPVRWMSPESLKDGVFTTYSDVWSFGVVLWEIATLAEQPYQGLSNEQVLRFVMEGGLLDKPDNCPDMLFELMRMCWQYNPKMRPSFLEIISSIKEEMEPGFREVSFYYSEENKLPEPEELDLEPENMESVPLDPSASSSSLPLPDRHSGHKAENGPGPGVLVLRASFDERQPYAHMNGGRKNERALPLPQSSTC
# Chain of CDK9/cyclin T1 (O60563 whole entry): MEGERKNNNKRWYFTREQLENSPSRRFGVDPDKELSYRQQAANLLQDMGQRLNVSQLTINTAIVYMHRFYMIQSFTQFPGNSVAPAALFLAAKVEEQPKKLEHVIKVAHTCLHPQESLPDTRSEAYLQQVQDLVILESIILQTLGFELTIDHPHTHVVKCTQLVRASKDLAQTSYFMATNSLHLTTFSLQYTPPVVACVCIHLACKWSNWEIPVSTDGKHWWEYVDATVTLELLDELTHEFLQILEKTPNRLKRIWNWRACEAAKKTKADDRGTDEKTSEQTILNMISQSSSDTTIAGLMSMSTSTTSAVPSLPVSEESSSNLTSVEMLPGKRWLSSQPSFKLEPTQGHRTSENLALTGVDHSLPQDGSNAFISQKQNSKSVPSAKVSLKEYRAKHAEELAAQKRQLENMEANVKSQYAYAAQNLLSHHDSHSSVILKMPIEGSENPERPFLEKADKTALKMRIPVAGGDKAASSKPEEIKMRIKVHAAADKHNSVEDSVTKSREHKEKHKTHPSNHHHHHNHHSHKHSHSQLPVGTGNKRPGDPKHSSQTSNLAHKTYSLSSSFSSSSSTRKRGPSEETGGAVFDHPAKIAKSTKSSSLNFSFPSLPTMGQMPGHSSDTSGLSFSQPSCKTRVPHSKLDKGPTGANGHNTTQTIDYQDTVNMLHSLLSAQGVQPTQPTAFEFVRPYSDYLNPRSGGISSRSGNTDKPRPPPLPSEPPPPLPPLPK
# Chain of CDK9/cyclin T1 (P50750 whole entry): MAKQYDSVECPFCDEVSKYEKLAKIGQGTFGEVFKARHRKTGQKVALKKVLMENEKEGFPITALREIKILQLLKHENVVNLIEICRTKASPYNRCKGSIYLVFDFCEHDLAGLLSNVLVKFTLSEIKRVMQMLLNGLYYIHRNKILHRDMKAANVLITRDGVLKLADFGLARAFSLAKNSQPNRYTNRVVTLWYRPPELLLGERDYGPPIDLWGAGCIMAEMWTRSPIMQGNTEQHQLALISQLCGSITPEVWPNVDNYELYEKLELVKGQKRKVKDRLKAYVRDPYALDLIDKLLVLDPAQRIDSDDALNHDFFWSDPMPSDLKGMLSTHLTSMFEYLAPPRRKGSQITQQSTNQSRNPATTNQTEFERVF
# Chain of Dual specificity mitogen-activated protein kinase kinase 1 (Homo sapiens) (Q02750 whole entry): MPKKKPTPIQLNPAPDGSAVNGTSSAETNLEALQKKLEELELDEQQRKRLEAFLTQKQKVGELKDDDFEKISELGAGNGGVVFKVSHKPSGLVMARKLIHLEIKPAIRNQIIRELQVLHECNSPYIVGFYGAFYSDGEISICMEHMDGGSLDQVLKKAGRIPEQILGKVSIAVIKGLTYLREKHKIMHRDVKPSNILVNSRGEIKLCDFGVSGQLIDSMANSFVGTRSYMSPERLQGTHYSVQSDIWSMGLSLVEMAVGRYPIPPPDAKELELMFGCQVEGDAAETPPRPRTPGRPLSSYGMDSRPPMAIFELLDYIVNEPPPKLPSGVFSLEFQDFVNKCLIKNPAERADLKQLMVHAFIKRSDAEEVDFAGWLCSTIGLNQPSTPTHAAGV
smiles,measurement,setting,value
CN(CCc1c[nH]c2ccccc12)C(=O)c1ccc(-c2ccccc2)cc1,IC50,[1],> 500 µM
same,Activity,NCI-H358 [2],72%
same,inhibition at 1.4 µM,A549 [3],50%
same,Activity,A549 [4],tde
same,half-life,[5],19.8 min
same,Activity,LS174T,Active
same,bioavailability,[6],9.6%
same,Activity,Mus musculus,Non-toxic
same,solubility,[7],125 µg/mL
same,inhibition,[8],inactive
same,Activity,MiaPaCa,inactive
same,Activity,[9],21%
same,Activity,NCI-H460,Active
same,IC50,[10],2 µM
same,inhibition,[11],inactive
same,inhibition at 10 µM,CYP2C19,19%
same,IC50,NCI-H358 [12],2.2 µM
same,inhibition,A549 [13],Active
same,IC50,CDK9/cyclin T1,> 1000 µM
same,IC50,[14],3.8 µM
same,inhibition,[15],inactive
same,Activity,NCI-H358 [16],74%
same,AUC(0-inf),[17],189 ng·h/mL
same,Activity,[18],Active
same,inhibition,[19],inactive
same,Activity,A549 [20],Active
same,inhibition,[21],inactive
same,Activity,A549 [22],89%
same,inhibition at 3 µM,[23],50%
same,Activity,NCI-H1299,71%
same,IC50,[24],4 µM
same,Activity,[25],44%
